In paper PMC8897208 (Acta Pharmaceutica Sinica. B, 2021):

Tests used:
SIRT6 [1] = biological target: T1, SIRT6 (Homo sapiens, UniProt Q8N6T7); test: Fluor de Lys; type: biochemical
How it was run: (§1)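 Recombinant SIRT6 was expressed in E. coli BL21 in LB with 100 μg/mL ampicillin at 37 °C. Expression was induced with 0.5 mmol/L IPTG at OD600 0.8, then grown 18 h at 16 °C and purified by an earlier method.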

SIRT6 [2] = biological target: T1, SIRT6; test: FDL assay of SIRT6 deacetylation on H3K9Ac peptide; type: biochemical
How it was run: as §1

SIRT6 [3] = biological target: T1, SIRT6; test: HPLC assay of SIRT6 deacetylation on H3K9Ac; type: biochemical; details: 50 μmol/L JYQ-42, H3K9Ac peptide
SIRT6 [4] = biological target: T1, SIRT6; test: In vitro nucleosome deacetylation assay; type: biochemical; details: Western blot
How it was run: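 Nucleosomes were isolated from HeLa cells and deacetylated in vitro by SIRT6 in the presence of NAD+. H3K9Ac and H3K18Ac were detected by Western blot.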

SIRT6 [5] = biological target: T1, SIRT6; test: Enzymatic kinetic assays by HPLC; type: biochemical; details: for kcat (Ac-RHKK-Ac-AMC): varied Ac-RHKK-Ac-AMC, HPLC
[6] = tested on: SIRT6 mutants (Y5A, T57A, P62A, D63A, P67A, H68A, V70A, P80A, K81A, Y257A); test: FDL assay on SIRT6 Pocket Z mutants; type: biochemical, human
How it was run: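 SIRT6 point mutants were made by site-directed mutagenesis. Each plasmid was expressed separately in E. coli BL21 (LB, 100 μg/mL ampicillin, 37 °C), induced with 0.5 mmol/L IPTG at OD600 0.8 for 18 h at 16 °C, and purified as for wild type.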

HDAC3 = HDAC3 (Homo sapiens, UniProt O15379); test: HDACs selectivity assay; type: biochemical
Sequence of HDAC3 (O15379 whole entry): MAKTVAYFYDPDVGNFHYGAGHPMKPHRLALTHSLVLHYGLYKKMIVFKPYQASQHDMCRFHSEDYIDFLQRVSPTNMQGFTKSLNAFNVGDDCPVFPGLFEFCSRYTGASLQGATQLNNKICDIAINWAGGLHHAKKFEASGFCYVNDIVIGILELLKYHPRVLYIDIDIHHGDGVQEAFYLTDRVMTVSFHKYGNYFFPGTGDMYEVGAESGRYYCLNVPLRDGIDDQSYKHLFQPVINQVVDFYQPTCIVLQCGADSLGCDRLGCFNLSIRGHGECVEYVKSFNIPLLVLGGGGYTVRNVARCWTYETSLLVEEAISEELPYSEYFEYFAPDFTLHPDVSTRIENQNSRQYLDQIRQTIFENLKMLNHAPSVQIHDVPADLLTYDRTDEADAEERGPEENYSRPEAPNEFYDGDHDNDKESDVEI
Sequence of HDAC3 (Q9Y618 395-489 partner limits assumed): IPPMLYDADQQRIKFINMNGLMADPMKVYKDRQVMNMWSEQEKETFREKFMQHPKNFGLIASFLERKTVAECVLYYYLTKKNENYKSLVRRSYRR
How it was run: (§2)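 Enzyme selectivity panel was run by an outside contract lab to its standard assay protocols. IC50 values came from dose–response fitting of the data points. Each experiment was done independently at least three times.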

HDAC4 = HDAC4 (Homo sapiens, UniProt P56524); test: HDACs selectivity assay; type: biochemical
Sequence of HDAC4 (P56524 whole entry): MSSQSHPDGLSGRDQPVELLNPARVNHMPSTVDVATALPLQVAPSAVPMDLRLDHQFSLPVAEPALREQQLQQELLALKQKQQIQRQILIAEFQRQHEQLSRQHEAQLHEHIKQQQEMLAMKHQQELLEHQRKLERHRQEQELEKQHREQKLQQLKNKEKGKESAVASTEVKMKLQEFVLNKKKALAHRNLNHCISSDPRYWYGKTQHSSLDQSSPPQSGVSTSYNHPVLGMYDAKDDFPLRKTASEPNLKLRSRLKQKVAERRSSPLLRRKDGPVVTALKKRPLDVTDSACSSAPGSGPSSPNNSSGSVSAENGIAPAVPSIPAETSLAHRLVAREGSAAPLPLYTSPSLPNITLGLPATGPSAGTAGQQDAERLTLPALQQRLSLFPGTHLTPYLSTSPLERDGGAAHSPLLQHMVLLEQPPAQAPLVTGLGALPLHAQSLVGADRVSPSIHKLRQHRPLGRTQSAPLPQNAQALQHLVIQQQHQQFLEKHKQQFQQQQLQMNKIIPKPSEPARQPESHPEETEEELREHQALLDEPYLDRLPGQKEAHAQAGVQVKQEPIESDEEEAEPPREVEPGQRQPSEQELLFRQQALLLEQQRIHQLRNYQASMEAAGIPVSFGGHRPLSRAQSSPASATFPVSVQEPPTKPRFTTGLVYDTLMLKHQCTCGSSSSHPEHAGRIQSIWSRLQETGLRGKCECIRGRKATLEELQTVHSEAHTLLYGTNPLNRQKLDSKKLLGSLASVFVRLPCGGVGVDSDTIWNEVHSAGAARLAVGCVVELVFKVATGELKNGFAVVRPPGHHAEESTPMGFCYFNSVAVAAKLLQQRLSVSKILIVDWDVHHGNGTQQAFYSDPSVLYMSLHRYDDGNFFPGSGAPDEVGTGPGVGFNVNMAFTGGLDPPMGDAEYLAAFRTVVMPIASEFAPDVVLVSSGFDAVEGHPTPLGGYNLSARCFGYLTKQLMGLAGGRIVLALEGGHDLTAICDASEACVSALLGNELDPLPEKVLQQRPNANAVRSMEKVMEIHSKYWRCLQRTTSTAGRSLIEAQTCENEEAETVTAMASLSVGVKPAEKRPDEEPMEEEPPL
How it was run: as §2

HDAC9 = HDAC9 (Homo sapiens, UniProt Q9UKV0); test: HDACs selectivity assay; type: biochemical
Sequence of HDAC9 (Q9UKV0 whole entry): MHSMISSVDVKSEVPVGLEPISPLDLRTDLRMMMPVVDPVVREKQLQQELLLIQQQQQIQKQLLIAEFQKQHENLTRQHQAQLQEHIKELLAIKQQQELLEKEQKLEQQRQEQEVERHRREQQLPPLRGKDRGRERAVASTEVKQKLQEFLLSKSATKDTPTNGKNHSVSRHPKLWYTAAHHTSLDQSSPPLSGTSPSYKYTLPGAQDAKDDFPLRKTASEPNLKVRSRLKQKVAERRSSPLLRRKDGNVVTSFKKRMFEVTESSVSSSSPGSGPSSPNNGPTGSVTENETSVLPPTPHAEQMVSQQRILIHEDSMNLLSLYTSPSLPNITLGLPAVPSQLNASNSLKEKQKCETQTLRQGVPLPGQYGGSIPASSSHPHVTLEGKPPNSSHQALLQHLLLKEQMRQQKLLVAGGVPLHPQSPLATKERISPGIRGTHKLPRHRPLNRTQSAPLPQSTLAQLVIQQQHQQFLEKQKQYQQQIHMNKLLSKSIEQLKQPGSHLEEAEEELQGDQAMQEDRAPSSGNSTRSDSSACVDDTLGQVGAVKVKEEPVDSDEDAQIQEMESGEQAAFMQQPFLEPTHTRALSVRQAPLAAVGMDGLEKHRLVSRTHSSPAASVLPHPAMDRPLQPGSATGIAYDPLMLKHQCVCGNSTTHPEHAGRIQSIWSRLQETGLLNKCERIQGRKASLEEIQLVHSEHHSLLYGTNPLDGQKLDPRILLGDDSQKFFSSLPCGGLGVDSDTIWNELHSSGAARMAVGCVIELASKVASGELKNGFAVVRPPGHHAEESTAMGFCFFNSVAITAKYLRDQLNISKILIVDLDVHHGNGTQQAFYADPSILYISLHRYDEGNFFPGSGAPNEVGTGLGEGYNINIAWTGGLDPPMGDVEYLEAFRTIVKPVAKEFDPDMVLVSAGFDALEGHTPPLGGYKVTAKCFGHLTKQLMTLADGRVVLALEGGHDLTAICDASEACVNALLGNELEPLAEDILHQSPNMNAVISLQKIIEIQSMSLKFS
How it was run: as §2

SIRT5 (residues 34–302) = biological target: T2, SIRT5 (residues 34–302) (Homo sapiens, UniProt Q9NXA8); test: Selectivity FDL deacetylation assay; type: biochemical
T2 sequence (Q9NXA8 34-302): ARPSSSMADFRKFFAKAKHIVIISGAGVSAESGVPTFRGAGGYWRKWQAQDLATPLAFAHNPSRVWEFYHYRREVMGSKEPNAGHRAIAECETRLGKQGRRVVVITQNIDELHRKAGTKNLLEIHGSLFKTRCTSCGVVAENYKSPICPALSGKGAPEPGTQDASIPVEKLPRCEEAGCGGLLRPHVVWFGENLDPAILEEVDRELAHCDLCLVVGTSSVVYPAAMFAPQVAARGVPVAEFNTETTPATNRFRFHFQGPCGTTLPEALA

full-length SIRT7 = biological target: T3, full-length SIRT7 (Homo sapiens, UniProt Q9NRC8); test: Selectivity FDL deacetylation assay; type: biochemical
T3 sequence (Q9NRC8 1-400): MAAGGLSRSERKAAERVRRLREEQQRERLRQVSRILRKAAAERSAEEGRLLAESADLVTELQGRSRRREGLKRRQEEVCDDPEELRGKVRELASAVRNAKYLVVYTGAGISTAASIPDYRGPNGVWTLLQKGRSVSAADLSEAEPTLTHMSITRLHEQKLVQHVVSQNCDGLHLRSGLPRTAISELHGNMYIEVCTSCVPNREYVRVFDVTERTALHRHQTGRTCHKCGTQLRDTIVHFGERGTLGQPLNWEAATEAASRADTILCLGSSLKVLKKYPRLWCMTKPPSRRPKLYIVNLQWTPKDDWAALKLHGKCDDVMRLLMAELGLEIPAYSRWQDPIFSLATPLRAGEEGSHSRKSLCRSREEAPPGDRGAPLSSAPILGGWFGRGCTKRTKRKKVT

MiaPaCa-2 cells [7] = test: Western blot of SIRT6 substrates H3K9Ac, H3K18Ac, H3K56Ac; type: cell-based; details: MiaPaCa-2, different concentrations of JYQ-42, Western blot
How it was run: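 BXPC-3 cells were grown in RPMI1640 and MiaPaCa-2 cells in DMEM, each with 10% FBS and penicillin/streptomycin, at 37 °C under 5% CO2. Both lines were STR-verified. Cells took test compound at 0, 10, 20 or 40 μmol/L for 24 or 48 h and were lysed in 1× SDS loading buffer. Proteins were separated on 12% SDS-PAGE and transferred to PVDF. Blocking used Tris-NaCl pH 7.5 with Tween-20 and 5% milk. Detection was chemiluminescent (HRP), with β-actin as loading control.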

BXPC-3 cells [8] = test: Migration assay with xCELLigence RTCA-DP; type: cell-based; details: 5, 10, 20 μmol/L, effect even at 5 μmol/L
MiaPaCa-2 cells [9] = test: Migration assay with xCELLigence RTCA-DP; type: cell-based; details: effect even at 5 μmol/L
BXPC-3 cells [10] = test: Proliferation assay; type: cell-based; details: BXPC-3, up to 20 μmol/L, 48 h, CCK-8
BXPC-3 cells [11] = test: Migration assay by wound healing; type: cell-based; details: for relative migration rate (wound healing): control ~0.60

T1 sequence (Q8N6T7 whole entry): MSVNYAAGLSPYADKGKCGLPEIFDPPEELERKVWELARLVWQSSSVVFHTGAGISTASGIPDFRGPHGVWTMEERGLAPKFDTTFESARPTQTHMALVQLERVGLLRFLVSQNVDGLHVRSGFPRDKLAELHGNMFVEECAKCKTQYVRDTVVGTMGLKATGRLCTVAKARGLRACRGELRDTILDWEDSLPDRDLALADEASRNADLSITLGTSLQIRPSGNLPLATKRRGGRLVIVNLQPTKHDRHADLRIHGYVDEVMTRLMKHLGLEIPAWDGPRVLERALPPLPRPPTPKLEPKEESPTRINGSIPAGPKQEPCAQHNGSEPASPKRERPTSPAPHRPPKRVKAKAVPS

Question: What does the source list for `Nc1nonc1-n1cc(C(=O)N/N=C/c2cc(Cl)cc(C(F)(F)F)c2)nn1` [JYQ-42]?
Answer: IC50 (SIRT6 [1]): 2.33 ± 0.17 µM; inhibition ratio at 50 μmol/L (SIRT6 [1]; FDL assay, substrate Ac-RHKK-Ac-AMC, 50 μmol/L compound): 85.3%; Effect (SIRT6 [1]; SIRT6 (Table 2)): Inhibition; inhibition ratio at 50 μmol/L on H3K9Ac (SIRT6 [2]): 90.7%; amount of H3K9-free lysine peptides by HPLC (SIRT6 [3]): decreased prominently; inhibition of SIRT6 deacetylase activity on nucleosomes (SIRT6 [4]; 0.5 μmol/L): inhibit the deacetylase activity of SIRT6 significantly; inhibition of SIRT6 deacetylase activity on nucleosomes (SIRT6 [4]; 1 μmol/L): completely/totally inhibited; inhibition mode (SIRT6 [5]; Lineweaver–Burk analysis towards NAD^+ and Ac-RHKK-Ac-AMC): non-competitive inhibitor; kcat (Ac-RHKK-Ac-AMC) (SIRT6 [5]; SIRT6 with 1 μmol/L JYQ-42): 33.65 × 10^−4 S^−1; kcat (Ac-RHKK-Ac-AMC) (SIRT6 [5]; SIRT6 with 3 μmol/L JYQ-42): 22.12 × 10^−4 S^−1; kcat (Ac-RHKK-Ac-AMC) (SIRT6 [5]; SIRT6 with 10 μmol/L JYQ-42): 13.86 × 10^−4 S^−1; IC50 values on SIRT6 mutants ([6]; Y5A, T57A, P62A, D63A, P67A, H68A, V70A, P80A, K81A, Y257A versus wild type): increased; inhibition of SIRT6 deacetylation, T57A and H68A mutants ([6]; mutations T57A and H68A): completely disrupted JYQ-42 inhibition; IC50 (HDAC3): > 100 µM; IC50 (HDAC4): > 100 µM; IC50 (HDAC9): > 100 µM; IC50 (SIRT5 (residues 34–302)): > 100 µM; IC50 (full-length SIRT7): > 100 µM; levels of H3K9Ac, H3K18Ac and H3K56Ac (MiaPaCa-2 cells [7]): increased the levels of H3K9Ac, H3K18Ac and H3K56Ac in a dose-dependent manner; migration of pancreatic cancer cells (RTCA cell index) (BXPC-3 cells [8]): dramatically attenuated; migration of pancreatic cancer cells (RTCA cell index) (MiaPaCa-2 cells [9]): dramatically attenuated; cell growth (BXPC-3 cells [10]): no significant impact on cell growth; relative migration rate (wound healing) (BXPC-3 cells [11]; BXPC-3, 10 μmol/L JYQ-42, 24 h): ~ 0.3; relative migration rate (wound healing) (BXPC-3 cells [11]; BXPC-3, 20 μmol/L JYQ-42, 24 h): ~ 0.24; relative migration rate (wound healing) (BXPC-3 cells [11]; BXPC-3, 40 μmol/L JYQ-42, 24 h): ~ 0.10; migration with ADPr co-treatment (wound healing) (BXPC-3 cells [11]; BXPC-3, 40 μmol/L JYQ-42 in the presence of 0.5 mmol/L ADPr): no influence on the migration
